ChEMBL document CHEMBL1154425, “Histatin-derived monomeric and dimeric synthetic peptides show strong bactericidal activity towards multidrug-resistant Staphylococcus aureus in vivo” (Antimicrob Agents Chemother, 2007)
Positions of bridges follow the written chain, without caps; N, C: chain ends. Residues, ends and D or L forms follow the SMILES beside them. Chains are numbered I, II in the order given.

Experiments:
Staphylococcus aureus [1] = assay: Bactericidal activity against Staphylococcus aureus ATCC 25923 after 2 hrs; type: functional; conditions: ATCC 25923, 2 h
How it was run: (§1)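 1 × 10^6/ml bacteria in phosphate buffer with 1% (wt/vol) tryptic soybean broth exposed to various peptide amounts, 2 h at 37°C. Viable counts on DST plates. LC50 = concentration (μM) cutting viable bacteria by 50% versus no-peptide incubations. Means from at least three independent experiments.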

Staphylococcus aureus [2] = assay: Bactericidal activity against multidrug-resistant Staphylococcus aureus 2141 isolate after 2 hrs; type: functional; how it was run: as §1
Staphylococcus aureus [3] = assay: Bactericidal activity against Staphylococcus aureus ATCC 25923 infected iv dosed Swiss mouse assessed per gram of infected soft tissue after 24 hrs; type: functional
How it was run: (§2)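 Mice infected with 0.1 ml saline containing 0.5 to 2.0 × 10^7 CFU. After 18 h, various peptide amounts given intravenously. Mice kept another 24 h, then sacrificed and viable bacteria counted. LC50 = μmol/g infected tissue cutting viable counts by 50% versus untreated mice. Means from at least three animals per peptide concentration.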

Staphylococcus aureus [4] = assay: Bactericidal activity against multidrug-resistant Staphylococcus aureus 2141 isolate infected iv dosed Swiss mouse assessed per gram of infected soft tissue after 24 hrs; type: functional; how it was run: as §2
Mus musculus = assay: Metabolic stability in Swiss mouse at 2 to 5 MBq, iv administered as [99m]technetium-radiolabeled peptide by scintigraphic imaging; type: ADME, organism-based; conditions: in vivo
How it was run: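 After intravenous injection of 99mTc-labelled peptide (2 to 5 MBq) into thigh-infected mice, scintigraphic imaging follows clearance from the circulation. The value is the biological half-life in minutes, mean ± SD.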

[5] = Biodistribution in Swiss mouse urinary bladder at 2 to 5 MBq, iv administered as [99m]technetium-radiolabeled peptide by scintigraphic imaging; type: ADME, organism-based; conditions: in vivo
How it was run: (§3)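 Mice carry a thigh-muscle infection from 0.1 ml saline containing 0.5 to 2.0 × 10^7 CFU S. aureus. Peptides labelled with 99mTc (2 to 5 MBq) are injected intravenously and tracked by scintigraphic imaging. Radioactivity in bladder, kidneys, spleen, liver and infected muscle is given as % of injected dose, mean ± SD.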

Kidney = assay: Biodistribution in Swiss mouse kidney at 2 to 5 MBq, iv administered as [99m]technetium-radiolabeled peptide by scintigraphic imaging; type: ADME, organism-based; conditions: in vivo; how it was run: as §3
Spleen = assay: Biodistribution in Swiss mouse spleen at 2 to 5 MBq, iv administered as [99m]technetium-radiolabeled peptide by scintigraphic imaging; type: ADME, organism-based; conditions: in vivo; how it was run: as §3
Liver = assay: Biodistribution in Swiss mouse liver at 2 to 5 MBq, iv administered as [99m]technetium-radiolabeled peptide by scintigraphic imaging; type: ADME, organism-based; conditions: in vivo; how it was run: as §3
[6] = Biodistribution in Staphylococcus aureus infected Swiss mouse thigh muscle at 2 to 5 MBq, iv administered as [99m]technetium-radiolabeled peptide by scintigraphic imaging; type: ADME, organism-based, Muscle tissue; conditions: in vivo; how it was run: as §3
[7] = Ratio of drug level in infected thigh muscle to contralateral noninfected thigh muscle in Staphylococcus aureus […] infected Swiss mouse administered as [99m]technetium-radiolabeled peptide; type: ADME, tissue-based; conditions: in vivo
How it was run: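 Thighs are infected with 0.5 to 2.0 × 10^7 CFU S. aureus in 0.1 ml saline, and 99mTc-labelled peptide is given intravenously. Scintigraphic imaging compares radioactivity in the infected thigh muscle (target) with the contralateral noninfected thigh muscle (nontarget). The T/NT ratio is determined at several intervals after injection.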

[8] = Ratio of drug level in infected thigh muscle to contralateral noninfected thigh muscle in multidrug-resistant Staphylococcus aureus 2141 infected Swiss mouse administered as [99m]technetium-radiolabeled peptide; type: ADME, tissue-based; conditions: in vivo
How it was run: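 99mTc-labelled peptides (2 to 5 MBq) injected intravenously into infected mice. Scintigraphic imaging at intervals. Ratio = accumulation in infected thigh muscle (target) over contralateral noninfected thigh muscle (nontarget).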

SMILES: N=C(N)NCCC[C@H](NC(=O)[C@H](Cc1cnc[nH]1)NC(=O)[C@H](CO)NC(=O)[C@H](Cc1cnc[nH]1)NC(=O)[C@H](Cc1cnc[nH]1)NC(=O)[C@H](CCCCN)NC(=O)[C@H](CCC(=O)O)NC(=O)[C@H](Cc1cnc[nH]1)NC(=O)[C@H](Cc1ccccc1)NC(=O)[C@H](CCCCN)NC(=O)[C@H](CCCNC(=N)N)NC(=O)[C@@H](N)CCCCN)C(=O)NCC(=O)N[C@@H](Cc1ccc(O)cc1)C(=O)O (H-KRKFHEKHHSHRGY-OH)
- LC50 (Staphylococcus aureus [1]): 35 µM
- LC50 (Staphylococcus aureus [2]): 112 µM
- LC50 (Staphylococcus aureus [3]): 2 µmol/g
- LC50 (Staphylococcus aureus [4]): 1 µmol/g
- t1/2 (Mus musculus): 17.7 min
- Drug uptake [5]: 30.7 %ID
- Drug uptake (Kidney): 21 %ID
- Drug uptake (Spleen): 2.1 %ID
- Drug uptake (Liver): 9.4 %ID
- Drug uptake [6]: 0.4 %ID
- Ratio [7]: 3.5
- Ratio [8]: 1.8

SMILES: N=C(N)NCCC[C@H](NC(=O)[C@H](Cc1cnc[nH]1)NC(=O)[C@H](CO)NC(=O)[C@H](Cc1cnc[nH]1)NC(=O)[C@H](Cc1cnc[nH]1)NC(=O)[C@H](CCCCN)NC(=O)[C@H](CCC(=O)O)NC(=O)[C@H](Cc1cnc[nH]1)NC(=O)[C@H](Cc1ccccc1)NC(=O)[C@H](CCCCN)NC(=O)[C@H](CCCNC(=N)N)NC(=O)[C@@H](N)CCCCN)C(=O)NCC(=O)N[C@@H](Cc1ccc(O)cc1)C(=O)NCCCC[C@H](NC(=O)[C@H](Cc1ccc(O)cc1)NC(=O)CNC(=O)[C@H](CCCNC(=N)N)NC(=O)[C@H](Cc1cnc[nH]1)NC(=O)[C@H](CO)NC(=O)[C@H](Cc1cnc[nH]1)NC(=O)[C@H](Cc1cnc[nH]1)NC(=O)[C@H](CCCCN)NC(=O)[C@H](CCC(=O)O)NC(=O)[C@H](Cc1cnc[nH]1)NC(=O)[C@H](Cc1ccccc1)NC(=O)[C@H](CCCCN)NC(=O)[C@H](CCCNC(=N)N)NC(=O)[C@@H](N)CCCCN)C(N)=O (I: H-KRKFHEKHHSHRGYK-NH2 / II: H-KRKFHEKHHSHRGY; amide I:15-II:C)
- LC50 (Staphylococcus aureus [1]): 8.4 µM
- LC50 (Staphylococcus aureus [2]): 8.2 µM
- LC50 (Staphylococcus aureus [3]): 1.5 µmol/g
- LC50 (Staphylococcus aureus [4]): 2 µmol/g
- t1/2 (Mus musculus): 8.6 min
- Drug uptake [5]: 26.8 %ID
- Drug uptake (Kidney): 10.5 %ID
- Drug uptake (Spleen): 3.2 %ID
- Drug uptake (Liver): 9 %ID
- Drug uptake [6]: 0.5 %ID
- Ratio [7]: 4.4
- Ratio [8]: 1.8
